{"source": "ChEMBL document CHEMBL1926621", "about": "“New potent 5-HT(2A) receptor ligands containing an N'-cyanopicolinamidine nucleus: Synthesis and in vitro pharmacological evaluation” (Eur J Med Chem, 2012)", "key": {"[1]": {"target": "T1, Adrenergic receptor alpha-1 (Rattus norvegicus, UniProt P15823+P23944+P43140)", "T1 sequence (P15823 whole entry)": "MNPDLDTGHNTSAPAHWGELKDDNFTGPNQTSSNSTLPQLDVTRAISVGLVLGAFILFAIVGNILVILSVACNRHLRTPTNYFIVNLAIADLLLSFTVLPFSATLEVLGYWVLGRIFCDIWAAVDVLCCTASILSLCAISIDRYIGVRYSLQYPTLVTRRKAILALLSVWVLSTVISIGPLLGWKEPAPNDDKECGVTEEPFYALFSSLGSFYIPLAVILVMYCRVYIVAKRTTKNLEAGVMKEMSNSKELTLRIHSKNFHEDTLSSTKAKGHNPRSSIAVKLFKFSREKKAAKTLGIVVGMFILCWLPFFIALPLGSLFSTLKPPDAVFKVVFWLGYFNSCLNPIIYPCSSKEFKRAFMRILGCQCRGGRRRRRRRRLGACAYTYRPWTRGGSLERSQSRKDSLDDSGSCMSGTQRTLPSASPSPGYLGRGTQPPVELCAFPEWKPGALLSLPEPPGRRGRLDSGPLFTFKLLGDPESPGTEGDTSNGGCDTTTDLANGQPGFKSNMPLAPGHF", "T1 sequence (P23944 whole entry)": "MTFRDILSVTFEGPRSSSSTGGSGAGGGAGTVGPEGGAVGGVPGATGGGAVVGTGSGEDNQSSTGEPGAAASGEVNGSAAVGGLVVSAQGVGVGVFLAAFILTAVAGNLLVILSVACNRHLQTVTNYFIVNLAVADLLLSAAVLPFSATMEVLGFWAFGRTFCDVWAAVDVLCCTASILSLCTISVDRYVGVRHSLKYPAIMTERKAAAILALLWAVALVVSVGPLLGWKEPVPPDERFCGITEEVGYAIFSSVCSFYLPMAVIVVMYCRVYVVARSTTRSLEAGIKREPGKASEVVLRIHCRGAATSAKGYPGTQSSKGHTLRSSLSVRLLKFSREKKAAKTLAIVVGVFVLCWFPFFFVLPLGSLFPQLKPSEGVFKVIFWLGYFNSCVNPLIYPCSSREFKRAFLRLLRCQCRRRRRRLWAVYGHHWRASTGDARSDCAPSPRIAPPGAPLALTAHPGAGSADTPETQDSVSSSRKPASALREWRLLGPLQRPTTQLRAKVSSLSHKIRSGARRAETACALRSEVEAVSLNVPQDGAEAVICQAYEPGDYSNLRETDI", "T1 sequence (P43140 whole entry)": "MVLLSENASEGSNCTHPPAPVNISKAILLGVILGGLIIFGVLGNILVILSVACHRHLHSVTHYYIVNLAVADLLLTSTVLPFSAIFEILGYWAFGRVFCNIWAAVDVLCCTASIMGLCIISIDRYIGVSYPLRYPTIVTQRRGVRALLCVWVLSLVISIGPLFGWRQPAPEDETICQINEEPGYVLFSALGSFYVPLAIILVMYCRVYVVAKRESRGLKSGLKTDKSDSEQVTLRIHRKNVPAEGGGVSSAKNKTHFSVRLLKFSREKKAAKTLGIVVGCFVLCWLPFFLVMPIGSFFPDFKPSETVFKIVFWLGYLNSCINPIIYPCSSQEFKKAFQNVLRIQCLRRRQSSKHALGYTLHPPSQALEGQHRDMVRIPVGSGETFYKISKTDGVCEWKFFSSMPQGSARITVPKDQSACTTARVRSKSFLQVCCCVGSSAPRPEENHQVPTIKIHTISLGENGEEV", "assay": "Displacement of [3H]prazosin from rat brain cortex adrenergic alpha1 receptor after 30 mins by liquid scintillation counting", "procedure,_shortened": "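Brain cortex homogenized in 50 mM Tris-HCl pH 7.2, spun twice at 50,000 g, resuspended in Tris-HCl pH 7.4. 0.4 nM [3H]prazosin final, 10 mg fresh tissue, 30 min at 25 °C. Nonspecific binding with phentolamine. GF/B filtration. Ki by Cheng-Prusoff from six-point triplicate curves.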"}, "[2]": {"target": "T2, Adrenergic receptor alpha-2 (Rattus norvegicus, UniProt P22086+P19328+P22909)", "T2 sequence (P22086 whole entry)": "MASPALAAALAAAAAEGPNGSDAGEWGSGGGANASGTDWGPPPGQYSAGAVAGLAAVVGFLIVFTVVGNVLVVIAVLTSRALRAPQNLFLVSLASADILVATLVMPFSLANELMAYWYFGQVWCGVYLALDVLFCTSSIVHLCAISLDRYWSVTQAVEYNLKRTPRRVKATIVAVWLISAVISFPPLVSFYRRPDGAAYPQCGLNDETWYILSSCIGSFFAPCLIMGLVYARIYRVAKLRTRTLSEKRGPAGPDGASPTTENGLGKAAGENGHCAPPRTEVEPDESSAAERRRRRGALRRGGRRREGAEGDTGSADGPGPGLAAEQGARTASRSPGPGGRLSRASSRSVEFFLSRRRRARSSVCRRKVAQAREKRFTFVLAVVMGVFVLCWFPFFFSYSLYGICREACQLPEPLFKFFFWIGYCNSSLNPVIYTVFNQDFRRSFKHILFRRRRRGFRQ", "T2 sequence (P19328 whole entry)": "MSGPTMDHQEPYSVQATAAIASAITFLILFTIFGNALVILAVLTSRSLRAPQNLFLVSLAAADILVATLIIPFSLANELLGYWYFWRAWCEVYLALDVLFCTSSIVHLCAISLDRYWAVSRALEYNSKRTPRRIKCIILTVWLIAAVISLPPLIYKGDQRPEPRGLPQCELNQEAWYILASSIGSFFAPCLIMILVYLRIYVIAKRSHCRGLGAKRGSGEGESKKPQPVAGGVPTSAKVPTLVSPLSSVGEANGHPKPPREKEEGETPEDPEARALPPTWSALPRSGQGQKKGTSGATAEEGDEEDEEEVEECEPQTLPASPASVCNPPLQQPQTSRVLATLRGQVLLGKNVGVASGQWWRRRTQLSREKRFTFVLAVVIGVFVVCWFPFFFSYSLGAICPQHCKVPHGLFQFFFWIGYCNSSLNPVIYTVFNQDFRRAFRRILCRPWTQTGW", "T2 sequence (P22909 whole entry)": "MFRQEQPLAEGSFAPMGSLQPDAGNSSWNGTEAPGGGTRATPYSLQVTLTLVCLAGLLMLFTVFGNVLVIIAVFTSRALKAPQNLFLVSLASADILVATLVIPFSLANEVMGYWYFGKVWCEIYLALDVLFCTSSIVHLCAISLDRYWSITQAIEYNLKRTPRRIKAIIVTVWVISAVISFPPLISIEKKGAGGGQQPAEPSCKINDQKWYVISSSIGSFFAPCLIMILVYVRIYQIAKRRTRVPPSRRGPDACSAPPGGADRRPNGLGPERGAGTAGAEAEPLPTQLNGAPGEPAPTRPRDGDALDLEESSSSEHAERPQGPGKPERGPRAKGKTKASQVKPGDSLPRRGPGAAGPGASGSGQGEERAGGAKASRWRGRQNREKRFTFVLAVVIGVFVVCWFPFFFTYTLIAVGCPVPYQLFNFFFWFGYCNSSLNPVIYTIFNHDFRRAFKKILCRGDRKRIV", "assay": "Displacement of [3H]yohimbine from rat brain cortex adrenergic alpha2 receptor after 30 mins by liquid scintillation counting", "procedure,_shortened": "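Cortex homogenized in 5 mM Tris-HCl, 5 mM EDTA pH 7.3, spun three times at 50,000 g, resuspended in 50 mM Tris-HCl, 0.5 mM EDTA pH 7.5. [3H]yohimbine 1 nM final, 10 mg fresh tissue, 30 min at 25 °C. Phentolamine defined nonspecific binding. Ki by Cheng-Prusoff.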"}, "[3]": {"target": "5-hydroxytryptamine receptor 2A (Rattus norvegicus) (UniProt P14842)", "sequence (P14842 whole entry)": "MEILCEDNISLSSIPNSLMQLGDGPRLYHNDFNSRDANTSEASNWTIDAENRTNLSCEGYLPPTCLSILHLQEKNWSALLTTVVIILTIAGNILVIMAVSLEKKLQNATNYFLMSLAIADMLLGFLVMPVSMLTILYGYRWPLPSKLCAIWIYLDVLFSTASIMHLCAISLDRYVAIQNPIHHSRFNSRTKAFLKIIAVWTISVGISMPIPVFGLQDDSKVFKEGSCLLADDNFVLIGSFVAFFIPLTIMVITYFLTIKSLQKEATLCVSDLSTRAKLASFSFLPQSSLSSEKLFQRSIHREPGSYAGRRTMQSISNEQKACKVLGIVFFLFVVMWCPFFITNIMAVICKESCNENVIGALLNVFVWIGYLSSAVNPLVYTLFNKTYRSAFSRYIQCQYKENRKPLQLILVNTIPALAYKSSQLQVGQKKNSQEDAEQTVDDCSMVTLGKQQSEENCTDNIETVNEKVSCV", "assay": "Displacement of [3H]ketanserin from Sprague-Dawley rat brain cortex serotonin 5-HT2A receptor at 0.001 uM after 15 mins by liquid scintillation counting"}, "[4]": {"target": "5-hydroxytryptamine receptor 2A (Rattus norvegicus) (UniProt P14842)", "assay": "Displacement of [3H]ketanserin from Sprague-Dawley rat brain cortex serotonin 5-HT2A receptor at 0.00001 uM after 15 mins by liquid scintillation counting"}, "[5]": {"target": "5-hydroxytryptamine receptor 2A (Rattus norvegicus) (UniProt P14842)", "assay": "Displacement of [3H]ketanserin from Sprague-Dawley rat brain cortex serotonin 5-HT2A receptor at 0.0000001 uM after 15 mins by liquid scintillation counting"}}}
{"smiles": "N#C/N=C(\\NCCCN1CCN(c2cccc(Cl)c2)CC1)c1ccccn1", "values": [{"measurement": "Ki", "setting": "[1]", "value": 174, "unit": "nM"}, {"measurement": "Ki", "setting": "[2]", "value": 1360, "unit": "nM"}, {"measurement": "inhibition", "setting": "[3]", "value": 95.1, "unit": "%"}, {"measurement": "inhibition", "setting": "[4]", "value": 68.8, "unit": "%"}, {"measurement": "inhibition", "setting": "[5]", "value": 45.3, "unit": "%"}]}
